Shown are actives, neighbours in structure and some others; about 2.6% of the full set was active somewhere.
rCAG binder = r(CAG) repeat RNA binding | TO-PRO-1 dye displacement fluorescence | inhibition, % at 3 µM | 1.3% of 370,000 active | AID 651821;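 active means inhibition above the plate cutoff, the mean of all test compounds on that plate plus 3 SD, cut at about 35% in these data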;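 further: 0% = DMSO alone and 100% = 100 µM mitoxantrone as full dye displacement; higher means more dye released from RNA so lower well fluorescence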
PG9 Ab binder = small molecules binding HIV-1 gp120 antibody PG9; TR-FRET gp120-PG9 antibody binding; inhibition, % at 6.7 µM; 0.43% of 360,000 active; in the data active means inhibition above about 8.5%
NR2E3 ag-1 = NR2E3 (human) agonism | Q9Y5X4 | GST-NR2E3/biotin-RetCOR TR-FRET, 1536-well | inhibition of corepressor binding, % at 4.78 µM | 0.12% of 320,000 active;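 active means percent inhibition above the cutoff of mean plus 3 SD of all tested compounds, set per screening campaign, cut at about 20% in these data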;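 further: 0% = DMSO wells and 100% = biotin wells as full block of FRET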
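System: GST-NR2E3 and biotin-RetCOR proteins; probe or stimulus: 7 nM biotin-RetCOR; doses: compound at 4.8 µM, single dose; schedule: Compound–protein incubation for 5 h at 4 °C; detection: time-resolved FRET; read-out: percent inhibition; controls: biotin wells as high control, 0.6% DMSO wells as low control; format: 1536-well plates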
Rev-erbA mod = modulators of human Rev-erb alpha DNA binding; P20393; activity, % at 10 µM; 0.79% of 370,000 active; Rev-erbα–FITC-DNA binding, fluorescence polarization, 90 min;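 active means activity above about 14%, limit read from the data; passing the limit was not always enough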;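 further: 0% = DMSO wells with 35 nM protein and 100% = DMSO wells with 750 nM protein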
Target sequence (P20393 whole entry, looked up): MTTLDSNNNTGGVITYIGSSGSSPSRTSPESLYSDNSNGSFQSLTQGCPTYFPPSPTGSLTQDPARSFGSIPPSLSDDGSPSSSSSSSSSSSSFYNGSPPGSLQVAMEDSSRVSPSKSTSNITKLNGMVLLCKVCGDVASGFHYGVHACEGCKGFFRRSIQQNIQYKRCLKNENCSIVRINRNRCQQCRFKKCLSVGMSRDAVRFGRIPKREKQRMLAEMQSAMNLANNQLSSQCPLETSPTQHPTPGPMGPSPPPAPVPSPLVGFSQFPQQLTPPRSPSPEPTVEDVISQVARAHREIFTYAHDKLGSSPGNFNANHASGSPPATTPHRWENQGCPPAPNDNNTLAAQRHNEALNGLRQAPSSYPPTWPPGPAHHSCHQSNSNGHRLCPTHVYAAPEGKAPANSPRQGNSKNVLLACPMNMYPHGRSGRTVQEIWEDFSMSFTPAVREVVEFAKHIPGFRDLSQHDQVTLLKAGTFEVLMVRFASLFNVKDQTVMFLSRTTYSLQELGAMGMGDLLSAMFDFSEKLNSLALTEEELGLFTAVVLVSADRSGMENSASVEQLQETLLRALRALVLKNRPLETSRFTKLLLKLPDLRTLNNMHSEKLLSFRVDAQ
NR2E3 ag-2 = human photoreceptor-specific nuclear receptor agonism; CHO-S Gal4-NCOR/VP16-NR2E3 two-hybrid, luciferase; Q9Y5X4; inhibition of corepressor binding, % at 3.98 µM; 0.35% of 360,000 active;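 active means inhibition above the mean of all tested compounds plus 3 SD, cut at about 70% in these data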;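 further: 0% = DMSO with NR2E3 transfected cells and 100% = cells lacking NR2E3 construct; higher means lower luciferase signal from less NR2E3 corepressor binding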
rCAG bind conf = r(CAG) RNA repeat binding, confirmation; shares compounds with rCAG binder; TO-PRO-1 dye displacement fluorescence; inhibition, % at 3 µM; 70% of 4,300 active; AID 652065;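 active means inhibition above a per-plate cutoff, the mean inhibition of sample wells plus 3 SD, cut at about 35% in these data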;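 further: loss of TO-PRO-1 fluorescence as compound displaces dye from 1x1 AA loop RNA; 0% = DMSO only wells and 100% = 100 µM mitoxantrone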
DNA CAG counter = DNA CAG dye complex inhibition counter-screen; 94% of 4,300 active; inhibition, % at 3 µM; d(CAG) DNA oligo TO-PRO-1 dye displacement, fluorescence; shares compounds with rCAG binder;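 active means inhibition above its plate's cutoff, the mean test-well inhibition plus 3 SD, cut at about 4.8% in these data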;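 further: 0% = DNA dye mix with DMSO and 100% = 100 µM mitoxantrone; hits displace the dye from DNA and so lower well fluorescence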
dCAG dye DR = counter-screen for rCAG binders: inhibitors of DNA CAG TO-PRO-1 complex; shares compounds with rCAG binder; 20% of 250 active; DNA CAG/GTC duplex TO-PRO-1 dye displacement fluorescence; AID 686960; IC50, µM; in the data active means IC50 below about 10 µM
Active calls of the source: *; i = inactive; x = no result given.

SMILES	rCAG binder	PG9 Ab binder	NR2E3 ag-1	Rev-erbA mod	NR2E3 ag-2	rCAG bind conf	DNA CAG counter	others
COc1ccc(N(Cc2ccccc2)C(=O)CSc2nnc(Cn3nnc4ccccc43)o2)cc1	-4.0	0.8	0.9	4.1	11.6	x	x
CCOC(=O)Cc1csc(NC(=O)c2ccc(S(=O)(=O)N(CCOC)CCOC)cc2)n1	-2.4	-0.9	-0.9	-1.6	-1.6	x	x
Cc1ccc(Cl)cc1NS(=O)(=O)c1ccccc1	4.2	-2.1	x	9.4	-18.7	x	x
COc1cccc(C(CC2=CCCCC2)NC(=O)C(F)(F)F)c1 (stereo not given)	0.4	-1.9	x	3.9	x	x	x
O=C(NC(Nc1ncc(S(=O)(=O)c2ccc([N+](=O)[O-])cc2)s1)(C(F)(F)F)C(F)(F)F)c1ccc(Cl)cc1	45.6*	-1.0	-2.6	-3.7	46.0	51.5*	13.9*
O=S(=O)(Nc1nccs1)c1ccc(Nc2nnc(-c3ccccc3)c3ccccc23)cc1	54.0*	-3.3	2.3	1.9	-2.4	64.6*	26.7*
COc1ccccc1CCC(=O)Nc1ccc(S(=O)(=O)Nc2nccs2)cc1	36.9*	0.2	-0.9	-1.5	-21.1	27.5	9.2*
COc1ccc(-c2cc3c(=O)n(CC(=O)NCc4ccc(C)cc4)ncn3n2)cc1	4.3	-1.4	1.4	15.9	1.4	x	x
CCOC(=O)c1sc2nc(C)c3c(c2c1N)CC(C)(C)OC3	1.1	3.9	2.3	1.6	-23.3	x	x
Cc1ccc(S(=O)(=O)Nc2c(C(=O)O)[nH]c3ccccc23)c(C)c1	57.7*	-0.6	-0.5	5.0	-28.3	29.8	7.3*
O=C(O)c1ccc(Cl)c(S(=O)(=O)N(Cc2ccccc2)c2ccc(Cl)cc2)c1	73.0*	-0.8	1.0	0.4	-5.2	64.9*	25.9*
CC1(C)Cc2ccccc2-c2nc(NN)[nH]c(=O)c21	8.0	-1.2	1.1	3.2	4.8	x	x
COc1ccccc1NC(=O)c1ccc(NS(=O)(=O)c2ccc(F)c(F)c2F)cc1	44.2*	-2.9	-0.9	-8.6	20.1	27.9	6.1*
Cc1ccc([C@@H]2CC=C(C(=O)O)[C@H](c3ccc(Cl)cc3)N2S(=O)(=O)c2ccccc2C)cc1	73.4*	-0.8	x	-2.6	30.4	69.8*	31.5*	dCAG dye DR=i
CCOC(=O)C1CCN(C(=O)c2[nH]c(C(F)(F)F)nc2-c2ccccc2)CC1	2.8	-0.1	x	-0.6	-4.9	x	x
C=CCNC(=S)Nc1nc2c(cc1C(=O)OCC)CCCC2	6.1	-1.3	1.1	3.3	-11.3	x	x
CCc1cc(=O)oc2cc(C)cc(OCC(=O)N[C@@H](CSCc3ccccc3)C(=O)O)c12	46.7*	0.1	0.3	-4.2	4.3	39.7*	8.3*
CCCCOC(=O)c1ccc(Nc2ncnc3nc[nH]c23)cc1	1.6	0.8	4.2	-0.5	-26.0	x	x
Cc1ccc(C(=O)Nc2ccccc2C(=O)O)cc1S(=O)(=O)NC1CCCCC1	70.2*	-1.3	4.6	-3.8	-29.9	61.3*	21.5*
CCC(=O)O[C@@H]1CC(=O)O[C@H](C)C/C=C/C=C/[C@H](O)[C@H](C)C[C@H](CC=O)[C@H](O[C@@H]2O[C@H](C)[C@@H](O[C@H]3C[C@@](C)(O)[C@@H](OC(=O)CC)[C@H](C)O3)[C@H](N(C)C)[C@H]2O)[C@H]1OC	x	x	x	0.0	x	x	x
CC(=O)N(\C=C/C=C/C=C1\Sc2ccccc2C1=O)c1ccccc1	44.6*	-7.1	0.5	-0.6	-33.5	14.3	10.8*
CCC(=O)Nc1sc2c(c1C(N)=O)CCC2	1.7	0.1	-2.7	1.1	-5.0	x	x
O=C(CNC(=O)c1ccc(Cl)cc1)NO	x	x	x	1.8	x	x	x
O=C(NCc1ccccc1)[C@@H]1CCCN1C(=O)[C@H]1CCCN1C(=O)c1c(F)cccc1F	-1.7	-0.3	x	-1.9	x	x	x
COC(=O)c1cccc(-n2c(C)cc(O)cc2=O)c1	1.4	-0.7	x	3.8	x	x	x
SMILES	rCAG binder	PG9 Ab binder	NR2E3 ag-1	Rev-erbA mod	NR2E3 ag-2	rCAG bind conf	DNA CAG counter	others
CC1(OC(=O)C2CCCC2)C(=O)C=C2C=C(c3ccsc3)OC=C2C1=O (stereo not given)	52.2*	-2.0	1.5	-2.7	-39.4	37.1*	20.3*	dCAG dye DR=i
CC(C(=O)O)c1ccc2c(c1)CC(=O)c1ccccc1S2 (stereo not given)	x	x	x	-5.2	x	x	x
Nc1nonc1N/N=C/c1c(O)ccc2ccccc12	40.4*	-1.4	-2.0	10.0	-14.2	20.4	15.0*
O=C(O)c1cccc(NC(=S)NC(=O)C(c2ccccc2)c2ccccc2)c1	45.2*	-1.7	-0.5	-3.2	5.7	34.5	9.3*
Cc1cc(NS(=O)(=O)c2ccc(NC(=O)Nc3cccc(C(F)(F)F)c3)cc2)no1	49.5*	-1.1	-2.7	-0.9	-9.1	52.7*	19.9*
CCn1c(=NC(=O)c2cccc(N3C(=O)CCC3=O)c2)sc2c(C)ccc(OC)c21	2.7	0.7	-1.1	6.2	-8.5	x	x
CCn1c(O)c(N=NC(=O)CNc2cccc(C)c2)c2ccccc21	0.3	-2.8	3.0	-7.2	7.8	x	x
COc1ccc(CN(Cc2ccc(C(=O)O)cc2)C(=S)Nc2cc(C)cc(C)c2)cc1OC	4.3	-2.7	2.1	4.8	-10.2	x	x
CCCNC(=O)C1(C)CCCN(C(=O)c2cccc(OC(F)(F)F)c2)C1 (stereo not given)	-2.1	0.2	x	-3.3	1.3	x	x
CC1(C(=O)NS(=O)(=O)Cc2cccc(Cl)c2)CCN1C(=O)Cc1ccc(-c2ccccc2)cc1 (stereo not given)	72.1*	-1.6	x	0.4	13.7	70.0*	29.4*	dCAG dye DR=i
O=c1cc(-c2ccccc2)[nH]n1-c1nc2ccccc2[nH]1	64.8*	-2.8	-3.7	-2.4	-34.5	15.7	9.1*
CC(C)(C)N/N=C1\CC(c2ccccc2)Oc2ccccc21 (stereo not given)	-1.1	-0.8	3.4	7.0	-13.4	x	x
COc1cc(/C=C2\SC(=S)N(CC(=O)O)C2=O)ccc1OS(=O)(=O)c1ccc(C)cc1	80.8*	0.2	0.4	-1.1	-9.8	86.2*	56.3*
Cc1ccc(C(=O)Nc2ccccc2C(=O)O)cc1S(=O)(=O)Nc1ccccc1	67.2*	0.2	2.2	-4.2	-0.9	46.5*	14.9*
O=C(Nc1ccc(S(=O)(=O)Nc2nccs2)cc1)C1=NN(c2ccccc2)C(=O)CC1	35.6*	-1.1	1.7	-1.1	-4.8	28.5	14.5*
S=c1[nH]nc(-c2ccc(Cl)cc2)n1/N=C/C=C/c1ccco1	37.4*	-0.4	-0.1	-1.8	-11.2	35.4*	12.5*
